Measured values taken from ChEMBL document CHEMBL1136894, “New antituberculotics originated from salicylanilides with promising in vitro activity against atypical mycobacterial strains” (Bioorg Med Chem, 2009).
pEC50: −log10 of the molar value. Converted amounts (≈) assume the structure as drawn.

How the values were obtained:
Mycobacterium kansasii [1] = test: Antimycobacterial activity against Mycobacterium kansasii CNCTC My 235/80 after 7 days; assay type: functional; settings: CNCTC My 235/80, 168 h
Outline: (§1)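 Compounds were added as DMSO solutions to Sula semisynthetic medium at 250, 125, 62, 32, 16, 8, 4, 2 and 1 µmol/L. Two M. kansasii strains were used: CNCTC My 235/80 and clinical isolate 6509/96, each with strain dilution 10^-4. Incubation was at 37 °C, and MIC was read at 7, 14 and 21 days.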

[2] = system: Mycobacterium tuberculosis; test: Antimycobacterial activity against Mycobacterium tuberculosis CNCTC My 331/88 after 14 days; assay type: functional; settings: CNCTC My 331/88, 336 h
Outline: (§2)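 Broth dilution in Sula semisynthetic medium, compounds added as DMSO solutions at 250, 125, 62, 32, 16, 8, 4, 2 and 1. Strains came from the Czech National Collection of Type Cultures; the M. tuberculosis inoculum was diluted 10^-3. Cultures were incubated at 37 °C, and MIC was read after 7, 14 and 21 days.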

[3] = Stability assessed as half life in phosphate buffer at pH 7.4 by UV-visible spectroscopy; assay type: physicochemical
Outline: (§3)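 Compound in methanolic solution (10 or 20 µL) was added to tempered 7 × 10^-2 M phosphate buffer (2 mL) at pH 7.4 or 5.5, 37 °C. The absorbance decrease at 224 nm was followed by UV/vis.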

Mycobacterium kansasii [4] = test: Antimycobacterial activity against Mycobacterium kansasii CNCTC My 235/80 after 21 days; assay type: functional; settings: CNCTC My 235/80, 504 h; outline: as §1
Mycobacterium kansasii [5] = test: Antimycobacterial activity against Mycobacterium kansasii isolate 6509/96 after 7 days; assay type: functional; settings: isolate 6509/96, 168 h; outline: as §1
Mycobacterium avium [6] = test: Antimycobacterial activity against Mycobacterium avium CNCTC My 330/88 after 21 days; assay type: functional; settings: CNCTC My 330/88, 504 h; outline: as §2
[7] = Selectivity index, ratio of EC50 for human HCT8 cells to MIC for Mycobacterium tuberculosis CNCTC My 331/88; assay type: functional, HCT-8
Outline: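 SI is EC50 in HCT-8 cells divided by the M. tuberculosis MIC. HCT-8 cells were grown in EMEM with 5% FBS at 37 °C under 5% CO₂, trypsinised and seeded at 2 × 10⁵ cells/mL. After 24 h the medium was replaced with compound in DMSO. Controls were DMSO alone and 20% DMSO. Absorbance was read at 450 nm 4 h after reagent addition, in triplicate.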

Mycobacterium kansasii [8] = test: Antimycobacterial activity against Mycobacterium kansasii isolate 6509/96 after 14 days; assay type: functional; settings: isolate 6509/96, 336 h; outline: as §1
[9] = system: Mycobacterium tuberculosis; test: Antimycobacterial activity against Mycobacterium tuberculosis CNCTC My 331/88 after 21 days; assay type: functional; settings: CNCTC My 331/88, 504 h; outline: as §2
Mycobacterium kansasii [10] = test: Antimycobacterial activity against Mycobacterium kansasii CNCTC My 235/80 after 14 days; assay type: functional; settings: CNCTC My 235/80, 336 h; outline: as §1
[11] = Stability assessed as half life in phosphate buffer at pH 5.5 by UV-visible spectroscopy; assay type: physicochemical; outline: as §3
HCT-8 = test: Cytotoxicity against human HCT8 cells after 72 hrs by XTT assay; assay type: functional, cell-based; settings: HCT-8, 72 h
Outline: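 HCT-8 cells were grown in EMEM with 5% FBS at 37 °C under 5% CO2. They were harvested with trypsin, seeded at 2 × 10^5 cells/mL and left 24 h. Medium was then replaced with compound in DMSO. DMSO-only wells served as the viability control and 20% DMSO as the cytotoxic control. Reagent was added for 4 h and absorbance read at 450 nm. Triplicates; EC50 reported.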

Mycobacterium kansasii [12] = test: Antimycobacterial activity against Mycobacterium kansasii isolate 6509/96 after 21 days; assay type: functional; settings: isolate 6509/96, 504 h; outline: as §1
[13] = Lipophilicity, log K by HPLC; assay type: physicochemical
Outline: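 Capacity factors k were measured by RP-HPLC and log k was calculated from them.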

Mycobacterium avium [14] = test: Antimycobacterial activity against Mycobacterium avium CNCTC My 330/88 after 14 days; assay type: functional; settings: CNCTC My 330/88, 336 h; outline: as §2

| Structure (SMILES) | MIC (Mycobacterium kansasii [1]) [µM] | MIC [2] [µM] | half-life [3] [min] | MIC (Mycobacterium kansasii [4]) [µM] | MIC (Mycobacterium kansasii [5]) [µM] | MIC (Mycobacterium avium [6]) [µM] | Ratio [7] | MIC (Mycobacterium kansasii [8]) [µM] | MIC [9] [µM] | MIC (Mycobacterium kansasii [10]) [µM] | half-life [11] [min] | pEC50 (HCT-8) | MIC (Mycobacterium kansasii [12]) [µM] | log K [13] | MIC (Mycobacterium avium [14]) [µM] |
| --- | --- | --- | --- | --- | --- | --- | --- | --- | --- | --- | --- | --- | --- | --- | --- |
| O=C(N[C@@H](Cc1ccccc1)C(=O)Oc1cc(Cl)ccc1C(=O)Nc1ccc(Cl)cc1)OCc1ccccc1 | 4 (≈ 2.25 µg/mL) | 4 (≈ 2.25 µg/mL) | 25.3 | 8 (≈ 4.51 µg/mL) | 4 (≈ 2.25 µg/mL) | 8 (≈ 4.51 µg/mL) | 20.73 | 8 (≈ 4.51 µg/mL) | 4 (≈ 2.25 µg/mL) | 8 (≈ 4.51 µg/mL) | 21.9 | 4.08 | 8 (≈ 4.51 µg/mL) | 1.0304 | 8 (≈ 4.51 µg/mL) |
| CC(C)[C@@H](NC(=O)OCc1ccccc1)C(=O)Oc1cc(Cl)ccc1C(=O)Nc1ccc(Cl)cc1 | 4 (≈ 2.06 µg/mL) | 4 (≈ 2.06 µg/mL) | 20.4 | 8 (≈ 4.12 µg/mL) | 4 (≈ 2.06 µg/mL) | 16 (≈ 8.25 µg/mL) | 13.75 | 8 (≈ 4.12 µg/mL) | 4 (≈ 2.06 µg/mL) | 8 (≈ 4.12 µg/mL) | 20.3 | 3.97 | 8 (≈ 4.12 µg/mL) | 0.8816 | 8 (≈ 4.12 µg/mL) |
| O=C(N[C@@H](Cc1ccccc1)C(=O)Oc1ccc(Cl)cc1C(=O)Nc1ccc(Cl)cc1)OCc1ccccc1 | 8 (≈ 4.51 µg/mL) | 4 (≈ 2.25 µg/mL) | – | 16 (≈ 9.01 µg/mL) | 8 (≈ 4.51 µg/mL) | 16 (≈ 9.01 µg/mL) | – | 16 (≈ 9.01 µg/mL) | 4 (≈ 2.25 µg/mL) | 16 (≈ 9.01 µg/mL) | – | – | 16 (≈ 9.01 µg/mL) | 1.0971 | 16 (≈ 9.01 µg/mL) |
| O=C(N[C@H](Cc1ccccc1)C(=O)Oc1cc(Cl)ccc1C(=O)Nc1ccc(Cl)cc1)OCc1ccccc1 | 4 (≈ 2.25 µg/mL) | 4 (≈ 2.25 µg/mL) | 22.1 | 8 (≈ 4.51 µg/mL) | 4 (≈ 2.25 µg/mL) | 8 (≈ 4.51 µg/mL) | 26.05 | 8 (≈ 4.51 µg/mL) | 4 (≈ 2.25 µg/mL) | 8 (≈ 4.51 µg/mL) | 17.9 | 3.98 | 8 (≈ 4.51 µg/mL) | 1.0315 | 8 (≈ 4.51 µg/mL) |
| C[C@@H](NC(=O)OCc1ccccc1)C(=O)Oc1ccc(Cl)cc1C(=O)Nc1cccc(Cl)c1 | 16 (≈ 7.8 µg/mL) | 8 (≈ 3.9 µg/mL) | – | 16 (≈ 7.8 µg/mL) | 8 (≈ 3.9 µg/mL) | 32 (≈ 15.6 µg/mL) | – | 16 (≈ 7.8 µg/mL) | 8 (≈ 3.9 µg/mL) | 16 (≈ 7.8 µg/mL) | – | – | 16 (≈ 7.8 µg/mL) | 0.699 | 32 (≈ 15.6 µg/mL) |
| C[C@H](NC(=O)OCc1ccccc1)C(=O)Oc1ccc(Cl)cc1C(=O)Nc1ccc(Cl)c(Cl)c1 | 4 (≈ 2.09 µg/mL) | 2 (≈ 1.04 µg/mL) | – | 8 (≈ 4.17 µg/mL) | 8 (≈ 4.17 µg/mL) | 32 (≈ 16.7 µg/mL) | – | 16 (≈ 8.35 µg/mL) | 4 (≈ 2.09 µg/mL) | 4 (≈ 2.09 µg/mL) | – | – | 16 (≈ 8.35 µg/mL) | 0.9408 | 16 (≈ 8.35 µg/mL) |
| O=C(N[C@@H](Cc1ccccc1)C(=O)Oc1ccc(Cl)cc1C(=O)Nc1cccc(Cl)c1)OCc1ccccc1 | 32 (≈ 18 µg/mL) | 16 (≈ 9.01 µg/mL) | – | 32 (≈ 18 µg/mL) | 32 (≈ 18 µg/mL) | 62.5 (≈ 35.2 µg/mL) | – | 32 (≈ 18 µg/mL) | 16 (≈ 9.01 µg/mL) | 32 (≈ 18 µg/mL) | – | – | 32 (≈ 18 µg/mL) | 1.0465 | 32 (≈ 18 µg/mL) |
| CC(C)[C@H](NC(=O)OCc1ccccc1)C(=O)Oc1cc(Cl)ccc1C(=O)Nc1ccc(Cl)cc1 | 4 (≈ 2.06 µg/mL) | 4 (≈ 2.06 µg/mL) | – | 8 (≈ 4.12 µg/mL) | 4 (≈ 2.06 µg/mL) | 16 (≈ 8.25 µg/mL) | – | 8 (≈ 4.12 µg/mL) | 8 (≈ 4.12 µg/mL) | 8 (≈ 4.12 µg/mL) | – | – | 16 (≈ 8.25 µg/mL) | 0.8804 | 16 (≈ 8.25 µg/mL) |
| C[C@H](NC(=O)OCc1ccccc1)C(=O)Oc1ccc(Cl)cc1C(=O)Nc1cccc(Cl)c1 | 16 (≈ 7.8 µg/mL) | 4 (≈ 1.95 µg/mL) | – | 16 (≈ 7.8 µg/mL) | 8 (≈ 3.9 µg/mL) | 62.5 (≈ 30.5 µg/mL) | – | 16 (≈ 7.8 µg/mL) | 8 (≈ 3.9 µg/mL) | 16 (≈ 7.8 µg/mL) | – | – | 16 (≈ 7.8 µg/mL) | 0.6995 | 32 (≈ 15.6 µg/mL) |
